Experimental data from ChEMBL document CHEMBL1955813, “Synthesis of new troglitazone derivatives: anti-proliferative activity in breast cancer cell lines and preliminary toxicological study” (Eur J Med Chem, 2012).

Columns and labels:
MDA-MB-231 = assay: Antiproliferative activity hormone-independent human MDA-MB-231 cells after 24 hrs by luminescent cell viability assay; format: functional, cell-based; settings: MDA-MB-231, 24 h
Procedure, shortened: (§1)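 Seeded at 8.10⁴ cells/well; after 24 h attachment, medium switched to 1% FCS with 2 mM L-glutamine and compounds added. MCF-7 grown in phenol red DMEM, MDA-MB-231 in L-15 (both 10% FCS, 37 °C). Exposure 24 h; controls 0.1% DMSO. Cells washed, trypsinized, quantified by CellTiter-Glo luminescence. Triplicate; IC50 = concentration halving viable cell number.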

[1] = Cytotoxicity against human hepatocytes assessed as cell viability at 100 uM after 90 mins by MTT assay relative to control; format: cell-based, Hepatocyte; settings: read-out: Activity
Procedure, shortened: (§2)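 Cryopreserved primary human hepatocytes, 0.1 × 10⁶ cells/well in DMEM with gentamycin, insulin, 10 µM dexamethasone, 37 °C, 5% CO₂. Equilibrated 30 min with stirring at 900 rpm, then compound or DMSO (0.4%) added, 0.5–100 µM (7 levels), triplicate. After 90 min, MTT added for 30 min at 37 °C; formazan dissolved in DMSO, A595; viability as % of DMSO control.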

MCF7 = assay: Antiproliferative activity hormone-dependent human MCF7 cells after 24 hrs by luminescent cell viability assay; format: functional, cell-based; settings: MCF7, 24 h; procedure, shortened: as §1
Hepatocyte = assay: Cytotoxicity against human hepatocytes assessed as cell viability up to 50 uM after 90 mins by MTT assay; format: cell-based; settings: 1.5 h; procedure, shortened: as §2
[2] = Cmax in human at 600 mg/day; format: ADME, organism-based; set-up: dose 600 mg/day; settings: plasma
[3] = Ratio of drug level in liver to plasma in rat; format: ADME, tissue-based; settings: liver and plasma

Compound	IC50 (MDA-MB-231) [µM]	IC50 (MCF7) [µM]	Cmax [2] [µM]	Kp [3]	viability at 1.5 h, 100 µM [1] [%]	Activity (Hepatocyte)
Cc1c(C)c2c(c(C)c1OC(=O)CCC(=O)O)CCC(C)(COc1ccc(CC3SC(=O)NC3=O)cc1)O2 (racemic)	> 25	> 50	–	–	76	–
Cc1c(C)c2c(c(C)c1OC(=O)CCCCCCCNC(=O)CCCC[C@@H]1SC[C@@H]3NC(=O)N[C@@H]31)CCC(C)(COc1ccc(/C=C3\SC(=O)NC3=O)cc1)O2 (stereo partly drawn)	3.7	26	–	–	61	–
Cc1c(C)c2c(c(C)c1OC(=O)CCCC[C@@H]1SC[C@@H]3NC(=O)N[C@@H]31)CCC(C)(COc1ccc(/C=C3\SC(=O)NC3=O)cc1)O2 (mixture of isomers)	3.5	11.2	–	–	66	–
CC(=O)NCCNC(=O)CCC(=O)Oc1c(C)c(C)c2c(c1C)CCC(C)(COc1ccc(/C=C3\SC(=O)NC3=O)cc1)O2 (racemic)	> 25	> 50	–	–	75	–
Cc1cc(C)c2c(c1C)OC(C)(COc1ccc(/C=C3\SC(=O)NC3=O)cc1)CC2 (racemic)	10.8	12.5	–	–	84	Non-toxic
Cc1cc(C)c2c(c1C)OC(C)(COc1ccc(CC3SC(=O)NC3=O)cc1)CC2 (racemic)	12.3	20	–	–	66	–
Cc1c(C)c2c(c(C)c1O)CCC(C)(COc1ccc(CC3SC(=O)NC3=O)cc1)O2 (stereo not drawn) [TROGLITAZONE]	15.7	35.4	6.3	10	52	Non-toxic
Cc1c(C)c2c(c(C)c1OC(=O)CCCC[C@@H]1SC[C@@H]3NC(=O)N[C@@H]31)CCC(C)(COc1ccc(CC3SC(=O)NC3=O)cc1)O2 (mixture of isomers)	6.5	15.9	–	–	50	–

Continued, in another order:

IC50 (MDA-MB-231) [µM]	IC50 (MCF7) [µM]	Cmax [2] [µM]	Kp [3]	Compound	viability at 1.5 h, 100 µM [1] [%]	Activity (Hepatocyte)
5	3.2	–	–	Cc1c(C)c2c(c(C)c1OC(=O)CCCCCCCN)CCC(C)(COc1ccc(/C=C3\SC(=O)NC3=O)cc1)O2 (racemic)	57	–
3.8	11.2	–	–	Cc1c(C)c2c(c(C)c1OC(=O)OC(C)(C)C)CCC(C)(COc1ccc(CC3SC(=O)NC3=O)cc1)O2 (racemic)	47	–
3.3	7.7	–	–	Cc1c(C)c2c(c(C)c1OC(=O)OC(C)(C)C)CCC(C)(COc1ccc(/C=C3\SC(=O)NC3=O)cc1)O2 (racemic)	75	–
> 25	> 50	–	–	Cc1c(C)c2c(c(C)c1OC(=O)CCC(=O)O)CCC(C)(COc1ccc(/C=C3\SC(=O)NC3=O)cc1)O2 (racemic)	54	–
3.2	13	–	–	Cc1c(C)c2c(c(C)c1OC(=O)CCCCCCCNC(=O)OC(C)(C)C)CCC(C)(COc1ccc(/C=C3\SC(=O)NC3=O)cc1)O2 (racemic)	79	Non-toxic
16.6	29.7	–	–	Cc1c(C)c2c(c(C)c1O)CCC(C)(COc1ccc(/C=C3\SC(=O)NC3=O)cc1)O2 (racemic)	63	Non-toxic
